Data: ChEMBL document CHEMBL3085744, “Hepatoprotective prenylaromadendrane-type diterpenes from the gum resin of Boswellia carterii” (J Nat Prod, 2013)
The source made the active and inactive calls. No cut-off for these calls is given here.

Legend:
L02 [1] = test: Hepatoprotective activity against D-galactosamine-induced cell toxicity in human HL-7702 cells assessed as cell survival incubated for 1 hr prior to D-galactosamine-challenge measured after 24 hrs by MTT assay relative to normal cells; assay type: functional; design: concentration or dose not given beside the values
Procedure, shortened: (§1)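 HL-7702 cells (2 × 10^4 per well) precultured 24 h at 37 °C, 5% CO2 in RPMI 1640 with 10% fetal calf serum, penicillin and streptomycin. Test compound (10 μM) added in fresh medium for 1 h, then 25 mM D-galactosamine for 24 h. MTT 0.5 mg/mL 4 h, formazan in DMSO, OD 492 nm. Survival as % of normal; means ± SD, n = 3; bicyclol 10 μM as positive control.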

[2] = Hepatoprotective activity in human HL-7702 cells assessed as inhibition of D-galactosamine-induced cell toxicity incubated for 1 hr prior to D-galactosamine-challenge measured after 24 hrs by MTT assay relative to control; assay type: functional, L02
[3] = Cytotoxicity against human Bel7402 cells by MTT assay; assay type: cell-based; conditions: Bel-7402
Neuron = test: Neuroprotective activity against MPP+-induced neuronal cell injury in neurons (unknown origin); assay type: functional, cell-based
[4] = Cytotoxicity against human HCT8 cells by MTT assay; assay type: cell-based; conditions: HCT-8
A2780 = test: Cytotoxicity against human A2780 cells by MTT assay; assay type: cell-based
[5] = Cytotoxicity against human BGC823 cells by MTT assay; assay type: cell-based; conditions: BGC-823
A549 = test: Cytotoxicity against human A549 cells by MTT assay; assay type: cell-based
L02 [6] = test: Hepatoprotective activity against D-galactosamine-induced cell toxicity in human HL-7702 cells assessed as cell survival at 10 uM incubated for 1 hr prior to D-galactosamine-challenge measured after 24 hrs by MTT assay relative to normal cells; assay type: functional; conditions: read-out: Survival; procedure, shortened: as §1

Row | SMILES | Survival (L02 [1]) | inhibition (INH) [2] | IC50 [3] | Activity (Neuron) | IC50 [4] | IC50 (A2780) | IC50 [5] | IC50 (A549) | viability at 10 µM (L02 [6])
1 | C=C1CC[C@@H]2[C@H]([C@@H]3[C@H]1CC[C@]3(C)O)[C@@]2(C)CC/C=C(/C)CO | 73% | 33.6% | > 10 µM | inactive | > 10 µM | > 10 µM | > 10 µM | > 10 µM | –
2 | C=C1CC[C@@H]2[C@H]([C@@H]3[C@H]1CC[C@]3(C)O)[C@@]2(C)/C=C/C=C(/C)CO | 69% | 26.1% | > 10 µM | inactive | > 10 µM | > 10 µM | > 10 µM | > 10 µM | –
3 | C=C1CC[C@@H]2[C@H]([C@@H]3[C@H]1CC[C@]3(C)O)[C@@]2(C)C/C=C/C(C)(C)O | 70% | 27% | > 10 µM | inactive | > 10 µM | > 10 µM | > 10 µM | > 10 µM | –
4 | C=C1CC[C@@H]2[C@H]([C@@H]3[C@H]1CC[C@]3(C)O)[C@@]2(C)[C@@H]1C(=O)C(C)=C[C@H]1O | – | – | > 10 µM | inactive | > 10 µM | > 10 µM | > 10 µM | > 10 µM | –
5 | C=C1CC[C@@H]2[C@H]([C@@H]3[C@H]1CC[C@]3(C)O)[C@@]2(C)C[C@@H]1C=C(C)C(=O)O1 | 73% | 33.6% | > 10 µM | inactive | > 10 µM | > 10 µM | > 10 µM | > 10 µM | –
6 | C=C1CC[C@@H]2[C@H]([C@H]3[C@H](C)CC[C@@H]13)[C@@]2(C)C[C@H](O)/C=C(/C)CO | 73% | 36.3% | > 10 µM | inactive | > 10 µM | > 10 µM | > 10 µM | > 10 µM | –
7 | C=C1CC[C@@H]2[C@H]([C@@H]3[C@H]1CC[C@]3(C)O)[C@@]2(C)/C=C/C=C(\C)C=O | 88% | 69.6% | > 10 µM | inactive | > 10 µM | > 10 µM | > 10 µM | > 10 µM | –
8 | C=C1CC[C@@H]2[C@H]([C@@H]3[C@H]1CC[C@]3(C)O)[C@@]2(C)C[C@H]1C=C(C)C(=O)O1 | 68% | 24.3% | > 10 µM | inactive | > 10 µM | > 10 µM | > 10 µM | > 10 µM | –
9 | C=C1CC[C@@H]2[C@H]([C@@H]3[C@H]1CC[C@]3(C)O)[C@@]2(C)C(/C=C/C(C)(C)O)OC (stereo not given in full) | – | – | > 10 µM | inactive | > 10 µM | > 10 µM | > 10 µM | > 10 µM | –
10 | COC(=O)c1cc(OC)c2c(c1-c1c(CO)cc(OC)c3c1OCO3)OCO2 [BICYCLOL] | – | 42.5% | – | – | – | – | – | – | 76%
